Assay results published in ChEMBL document CHEMBL4725282, “Discovery of a Conformationally Constrained Oxazolidinone with Improved Safety and Efficacy Profiles for the Treatment of Multidrug-Resistant Tuberculosis” (J Med Chem, 2020).

What was measured:
[1] = Toxicity in female Sprague-Dawley rat assessed as change in mean corpuscular volume at 450 mg/kg/day, po administered for 4 weeks followed by 2 week recovery period (Rvb =56.1 +/- 0.8 fL); format: organism-based; conditions: in vivo, 672 h
[2] = Toxicity in male Sprague-Dawley rat assessed as change in lymphocyte level at 50 mg/kg/day, po administered for 4 weeks followed by 2 week recovery period (Rvb =77.4 +/- 3.7 %); format: organism-based; conditions: in vivo, 672 h
[3] = Toxicity in female Sprague-Dawley rat assessed as ophthalmic changes at 50 to 450 mg/kg/day, po administered for 4 weeks measured within 7 days of post last dose; format: organism-based; conditions: in vivo, 672 h, dose 50-450 mg/kg/day
Method in brief: (§1)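 SD rats, 6-7 weeks old (96 in total), split into vehicle, 50, 150 and 450 mg/kg/day groups of 12 females and 12 males each, given oral doses once daily for 4 weeks, then 2 weeks of recovery. Mortality, body weight, food intake, eyes, urine and neuropsychic signs were observed. Organ and bone marrow histopathology was done on 8 rats per sex per group after the last dose and on the remaining 4 per sex after 14 days of recovery.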

[4] = Toxicity in male Sprague-Dawley rat assessed as change in lymphocyte level at 150 mg/kg/day, po administered for 4 weeks followed by 2 week recovery period (Rvb =77.4 +/- 3.7 %); format: organism-based; conditions: in vivo, 672 h
[5] = Toxicity in female Sprague-Dawley rat assessed as change in mean corpuscular volume at 50 mg/kg/day, po administered for 4 weeks followed by 2 week recovery period (Rvb =56.1 +/- 0.8 fL); format: organism-based; conditions: in vivo, 672 h
[6] = Toxicity in female Sprague-Dawley rat assessed as change in hematocrit level at 150 mg/kg/day, po administered for 4 weeks followed by 2 week recovery period (Rvb =41.1 +/- 1.4 %); format: organism-based; conditions: in vivo, 672 h
[7] = target: Cytochrome P450 2C9 (Homo sapiens, UniProt P11712); assay: Inhibition of CYP2C9 in human liver microsomes after 20 mins by LC-MS/MS analysis; format: ADME
[8] = Toxicity in female Sprague-Dawley rat assessed as change in red blood cell count at 150 mg/kg/day, po administered for 4 weeks followed by 2 week recovery period (Rvb =7.32 +/- 0.20 10^12/L); format: organism-based; conditions: in vivo, 672 h
[9] = Toxicity in male Sprague-Dawley rat assessed as change in neutrophil level at 50 mg/kg/day, po administered for 4 weeks followed by 2 week recovery period (Rvb =15.9 +/- 3.4 %); format: organism-based; conditions: in vivo, 672 h
[10] = Toxicity in female Sprague-Dawley rat assessed as change in red blood cell count at 450 mg/kg/day, po administered for 4 weeks followed by 2 week recovery period (Rvb =7.32 +/- 0.20 10^12/L); format: organism-based; conditions: in vivo, 672 h
[11] = Toxicity in male Sprague-Dawley rat assessed as change in mean corpuscular hemoglobin at 150 mg/kg/day, po administered for 4 weeks followed by 2 week recovery period (Rvb =18.3 +/- 0.4 pg); format: organism-based; conditions: in vivo, 672 h
[12] = Toxicity in male Sprague-Dawley rat assessed as change in mean platelet volume at 50 mg/kg/day, po administered for 4 weeks followed by 2 week recovery period (Rvb =7.0 +/- 0.4 fL); format: organism-based; conditions: in vivo, 672 h
[13] = Toxicity in female Sprague-Dawley rat assessed as ophthalmic changes at 50 to 450 mg/kg/day, po administered for 4 weeks followed by 2 week recovery period measured within 7 days of post recover period; format: organism-based; conditions: in vivo, 672 h, dose 50-450 mg/kg/day; method in brief: as §1
[14] = Toxicity in female Sprague-Dawley rat assessed as change in platelet count at 150 mg/kg/day, po administered for 4 weeks followed by 2 week recovery period (Rvb =1051 +/- 122 10^9/L); format: organism-based; conditions: in vivo, 672 h
[15] = Half life in cynomolgus monkey hepatocytes at 2 uM by LC-MS/MS analysis; format: ADME, cell-based, Macaca fascicularis, Hepatocyte
Method in brief: (§2)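 Hepatocytes (male CD-1 mouse, male SD rat, male beagle dog, male cynomolgus monkey, pooled human), final 1 μM compound and 1 million cells/mL, made by mixing 2 μM compound with 2 million cells/mL. Incubated at 37 °C in a CO2 incubator; sampled at 0, 15, 30, 60, 90 and 120 min. Quenched with methanol/ACN containing 0.1% formic acid. Parent remaining measured by LC-MS/MS.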

[16] = Toxicity in male Sprague-Dawley rat assessed as change in platelet count at 450 mg/kg/day, po administered for 4 weeks followed by 2 week recovery period (Rvb =1077 +/- 117 10^9/L); format: organism-based; conditions: in vivo, 672 h
[17] = Toxicity in female Sprague-Dawley rat assessed as histopathological changes in bone marrow at 450 mg/kg/day, po administered for 4 weeks measured post last dose; format: organism-based; conditions: in vivo, 672 h; method in brief: as §1
[18] = Toxicity in female Sprague-Dawley rat assessed as change in hematocrit level at 50 mg/kg/day, po administered for 4 weeks followed by 2 week recovery period (Rvb =41.1 +/- 1.4 %); format: organism-based; conditions: in vivo, 672 h
[19] = Toxicity in female Sprague-Dawley rat assessed as ophthalmic changes at 50 to 450 mg/kg/day, po administered for 4 weeks followed by 2 week recovery period; format: organism-based; conditions: in vivo, 1008 h, dose 50-450 mg/kg/day, time 6 weeks; method in brief: as §1
[20] = Half life in CD-1 mouse hepatocytes at 2 uM by LC-MS/MS analysis; format: ADME, cell-based, Hepatocyte; method in brief: as §2
[21] = Genotoxicity in CHO-WBL cells assessed as chromosome aberration at 20 to 150 ug/ml measured after 20 hrs in presence of S9 fraction by Giemsa staining based; format: toxicity, subcellular, Cricetulus griseus; conditions: chinese hamster, s9, 20 h, dose 20-150 µg/ml
Method in brief: (§3)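 CHO-WBL cells in McCoy's 5A with 10% FBS, seeded 20-24 h before treatment. Compound in DMSO, with or without serum-free S-9 mix. Treatment either 3 h, then HBSS wash and 17 h further culture, or 20 h; harvest at 20 h from treatment start. Colcemid 0.1 μg/mL for the final 2 h, hypotonic KCl, methanol:acetic acid fixation, Giemsa stain. 300 metaphases per concentration (150 per duplicate flask) scored.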

[22] = Toxicity in female Sprague-Dawley rat assessed as change in white blood cell count at 150 mg/kg/day, po administered for 4 weeks followed by 2 week recovery period (Rvb =3.61 +/- 0.75 10^9/L); format: organism-based; conditions: in vivo, 672 h
[23] = Toxicity in male Sprague-Dawley rat assessed as change in mean platelet volume at 150 mg/kg/day, po administered for 4 weeks followed by 2 week recovery period (Rvb =7.0 +/- 0.4 fL); format: organism-based; conditions: in vivo, 672 h
[24] = Toxicity in male Sprague-Dawley rat assessed as ophthalmic changes at 50 to 450 mg/kg/day, po administered for 4 weeks measured within 7 days of post last dose; format: organism-based; conditions: in vivo, 672 h, dose 50-450 mg/kg/day
[25] = Genotoxicity in CHO-WBL cells assessed as chromosome aberration at 90 to 397.1 ug/ml measured after 20 hrs in absence of S9 fraction by Giemsa staining based; format: toxicity, cell-based, Cricetulus griseus; conditions: chinese hamster, dose 90-397.1 µg/ml; method in brief: as §3
[26] = Tmax in Balb/c mouse at 2.5 mg/kg, iv by LC-MS/MS analysis; format: ADME, organism-based; conditions: in vivo
Method in brief: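 Female BALB/c mice, 20-25 g, five per route. Dosed 25 mg/kg p.o. in 0.5% carboxymethyl cellulose or 2.5 mg/kg i.v. in 10% DMSO/saline. Blood sampled 5 min-72 h (p.o.) or 2 min-48 h (i.v.), quantified by LC/MS/MS with ESI+. Parameters by non-compartmental analysis; F = (AUCpo×dose_iv)/(AUCiv×dose_po)×100%.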

Cytochrome P450 2C9, sequence (P11712 whole entry): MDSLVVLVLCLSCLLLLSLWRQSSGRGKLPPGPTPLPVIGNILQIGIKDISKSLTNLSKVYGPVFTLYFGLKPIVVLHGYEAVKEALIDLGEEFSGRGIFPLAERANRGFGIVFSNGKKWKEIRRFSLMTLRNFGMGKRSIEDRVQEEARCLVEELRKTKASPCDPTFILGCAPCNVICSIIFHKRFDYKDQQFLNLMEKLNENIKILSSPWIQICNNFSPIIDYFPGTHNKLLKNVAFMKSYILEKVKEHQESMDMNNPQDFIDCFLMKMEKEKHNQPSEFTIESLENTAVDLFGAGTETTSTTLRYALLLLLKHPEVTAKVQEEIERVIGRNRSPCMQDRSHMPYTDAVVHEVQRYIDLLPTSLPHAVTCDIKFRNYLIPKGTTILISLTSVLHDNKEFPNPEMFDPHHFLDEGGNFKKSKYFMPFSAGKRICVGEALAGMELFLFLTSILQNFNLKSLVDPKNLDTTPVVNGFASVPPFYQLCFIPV

CC(=O)NC[C@@H]1OC(=O)N2c3cc(F)c(N4CCSCC4)cc3OC[C@@H]12
Activity [1]: 56.5 fL
Activity [2]: 82%
Activity [3]: Non-Toxic
Activity [4]: 77.3%
Activity [5]: 56.5 fL
Activity [6]: 37.4%
IC50 [7]: > 50 µM
Activity [8]: 6.61 10^12/L
Activity [9]: 13%
Activity [10]: 6.53 10^12/L
Activity [11]: 18.5 pg
Activity [12]: 7 fL
Activity [13]: Non-Toxic
Activity [14]: 787 10^9/L
half-life at 2 µM [15]: 5.25 h
Activity [16]: 1038 10^9/L
Activity [17]: Non-Toxic
Activity [18]: 38.7%
Activity [19]: Non-Toxic
half-life at 2 µM [20]: 1.27 h
Activity [21]: Non-Toxic
Activity [22]: 3.04 10^9/L
Activity [23]: 7 fL
Activity [24]: Non-Toxic

CC(=O)NC[C@@H]1OC(=O)N2c3cc(F)c(N4CC[S+]([O-])CC4)cc3OC[C@@H]12
Activity [25]: Non-Toxic
Tmax [26]: 0.7 h
